Laboratory results from ChEMBL document CHEMBL1123516, “Substituted 1,3,4-thiadiazoles with anticonvulsant activity. 1. Hydrazines” (J Med Chem, 1986).

What was measured:
Mus musculus [1] = test: Anticonvulsant activity tested by maximal metrazole seizure (MMS) test in mouse after 1 hr of administration; type: functional
Outline: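 Male BKW mice, 18-22 g, dosed orally with compound in 2% Tween 80/water. Metrazol 120 mg/kg ip was given 1 h after dosing. ED50 for block of hind limb tonic seizure was derived by Bliss probit analysis.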

[2] = Neurotoxicity by performing a rotarod test in mouse after 1 hr of administration; type: toxicity, organism-based; settings: in vivo
Outline: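 Male BKW mice, 18-22 g, were pre-trained on a rotorod turning at 16 rpm (3 cm drum). They were dosed ip or po in 2% Tween 80/water and tested at timed intervals. TD50, the dose at which 50% fell off the rod, was derived by probit analysis.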

Mus musculus [3] = test: Anticonvulsant activity tested by maximal electroshock test (MES) in mouse after 1 hr of administration; type: functional
Outline: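 Male BKW mice (LACA origin), 18-22 g, dosed ip or po with compound dissolved or suspended in 2% Tween 80 in distilled water. Readout was block of hind limb tonic seizure. ED50 was derived by probit analysis using the computerized Bliss method.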

Rattus norvegicus = test: Maximum percent fall in mean arterial blood pressure was evaluated by injecting 100 mg/kg perorally in DOCA hypertensive rats; type: functional; settings: route oral

SMILES	ED50 (Mus musculus [1]) [mg/kg]	TD50 at 1 h [2] [mg/kg]	ED50 (Mus musculus [3]) [mg/kg]	Decrease in blood pressure (Rattus norvegicus) [%]
CC(C)N(N)c1nnc(-c2ccccc2Cl)s1	> 100	> 800	54	
CN(NC1CCCC1)c1nnc(-c2ccccc2Cl)s1.Cl	> 100		106	
CN(N)c1nnc(CCc2ccccc2)s1.Cl	49	317	51	
Cc1ccccc1-c1nnc(N(N)c2ccccc2)s1	> 100	> 400	> 100	
Clc1ccccc1-c1nnc(NNC2CCCC2)s1	> 100		> 100	
Clc1ccccc1-c1nnc(NNc2ccccc2)s1	> 200		> 100	
CNN(c1nnc(-c2ccccc2Cl)s1)C(C)C	> 100		> 100	
Cl.NNc1nnc(-c2ccc(-c3ccccc3)cc2)s1			> 200	
Cl.c1ccc(NNc2nnc(-c3ccccc3-c3ccccc3)s2)cc1	> 100		> 100	
Cc1ccccc1-c1nnc(NNc2ccccc2)s1	> 100		> 100	
Cc1ccccc1-c1nnc(NN)s1.Cl	30	55	> 100	63
Cl.NN(Cc1ccccc1)c1nnc(-c2ccccc2-c2ccccc2)s1	> 200		> 200	
CNN(Cc1ccccc1)c1nnc(-c2ccccc2C)s1.Cl	93	341	109	
CNN(C)c1nnc(-c2ccccc2-c2ccccc2)s1.Cl	> 100		~100	
CN(N)c1nnc(-c2ccccc2Cl)s1.Cl	41	136	20	
CC(C)N(c1nnc(-c2ccccc2Cl)s1)N(C)C.Cl	> 200		116	
CC(C)NNc1nnc(-c2ccccc2-c2ccccc2)s1	44		35	
CC(C)NNc1nnc(-c2ccccc2Cl)s1	50	200	50	
NN(c1ccccc1)c1nnc(-c2ccccc2-c2ccccc2)s1	> 100		> 100	
CNN(Cc1ccccc1)c1nnc(-c2ccccc2Cl)s1.Cl	> 100		> 100	
Cc1ccccc1-c1nnc(N(C)N)s1.Cl	41	108	75	29

SMILES	ED50 (Mus musculus [1]) [mg/kg]	TD50 at 1 h [2] [mg/kg]	ED50 (Mus musculus [3]) [mg/kg]	Decrease in blood pressure (Rattus norvegicus) [%]
CNNc1nnc(-c2ccccc2C)s1	> 100		> 100	
CCNN(Cc1ccccc1)c1nnc(-c2ccccc2C)s1.Cl	> 100		> 100	
CCCCCCOc1ccccc1-c1nnc(N(C)N)s1.Cl	27	~160	26	
Cl.Clc1ccccc1-c1nnc(NNCc2ccccc2)s1	> 100		> 100	
Cc1ccccc1-c1nnc(NNC2CCCC2)s1.Cl	> 100		> 100	
CCCCCCOc1ccccc1-c1nnc(NNC(C)C)s1.Cl	> 100		> 100	
NN(CCc1ccccc1)c1nnc(-c2ccccc2Cl)s1	~200		> 100	
CN(N)c1nnc(-c2ccccc2Sc2ccccc2)s1.Cl	27		43	
Cc1ccccc1-c1nnc(N(N)C(C)C)s1.Cl	49		54	
Cl.NN(c1nnc(-c2ccccc2Cl)s1)C1CCCCC1	> 100		> 100	
CC(C)NN(C)c1nnc(-c2ccccc2Cl)s1.Cl	30	71	16	
CN(N)c1nnc(-c2ccccc2Oc2ccccc2)s1.Cl	33	< 400	33	
Cc1ccccc1-c1nnc(NN(C)C(C)C)s1	> 100		140	
CN(Nc1ccccc1)c1nnc(-c2ccccc2Cl)s1	> 100		> 100	
CN(N)c1nnc(-c2ccc(-c3ccccc3)cc2)s1			> 200	
CCCCN(N)c1nnc(-c2ccccc2C)s1.Cl	60		119	
CN(N)c1nnc(Cc2ccccc2)s1.Cl	25	280	11	
CC(C)NN(C)c1nnc(-c2ccccc2-c2ccccc2)s1.Cl	66		55	
CC(C)N(N)c1nnc(-c2ccccc2-c2ccccc2)s1	> 100		> 100	
Cc1ccccc1-c1nnc(N(N)Cc2ccccc2)s1	44	> 200	27	
CCCCCCOc1ccccc1-c1nnc(N(C)NC)s1.Cl	39		< 250	

SMILES	ED50 (Mus musculus [1]) [mg/kg]	TD50 at 1 h [2] [mg/kg]	ED50 (Mus musculus [3]) [mg/kg]	Decrease in blood pressure (Rattus norvegicus) [%]
CN(N)c1nnc(-c2ccccc2Cc2ccccc2)s1.Cl	54		50	
Cc1ccccc1-c1nnc(N(C)NC(C)C)s1.Cl	38		35	
CCCCCCOc1ccccc1-c1nnc(N(C)NC(C)C)s1.Cl	56		97	
Cc1ccccc1-c1nnc(N(Cc2ccccc2)N(C)C)s1.Cl	> 100		> 200	
Cc1ccccc1-c1nnc(N(C)NC2CCCC2)s1.Cl	81		110	
Cl.NNc1nnc(-c2ccccc2-c2ccccc2)s1	33	627	28	18
CCCCCCOc1ccccc1-c1nnc(NNc2ccccc2)s1.Cl	> 100		> 100	
CN(C)N(C)c1nnc(-c2ccccc2Cl)s1.Cl	> 100	347	53	
Cl.NNc1nnc(-c2ccccc2Cl)s1	25	> 568	70	21
Cc1ccccc1-c1nnc(NNC(C)C)s1	54	449	83	
Cc1ccccc1-c1nnc(N(C)N(C)C)s1	68	167	25	
CN(N)c1nnc(-c2cccc(Oc3ccccc3)c2)s1	111		100	
Cc1ccccc1-c1nnc(NNC(c2ccccc2)c2ccccc2)s1	> 100		> 200	
CCCCCCOc1ccccc1-c1nnc(NNC2CCCC2)s1.Cl	> 100		> 100	
CNN(C)c1nnc(-c2ccccc2Cl)s1	25	106	43	
NN(Cc1ccccc1)c1nnc(-c2ccccc2Cl)s1	143		186	
CNN(C)c1nnc(-c2ccccc2C)s1	23	72	10	
CNN(c1nnc(-c2ccccc2C)s1)C(C)C.Cl	> 100		> 100	
Cc1ccccc1-c1nnc(N(C)NC(c2ccccc2)c2ccccc2)s1	> 200		> 200	
Cc1ccccc1-c1nnc(NN(C)C)s1.Cl	> 100	> 250	60	
NN(c1ccccc1)c1nnc(-c2ccccc2Cl)s1	> 100		> 100	
